One assay deals with Staphylococcus aureus. In words: Antibacterial activity against Staphylococcus aureus ATCC 25923 after 24 hrs by MTT colorimetric method. It is filed as functional. The conditions noted are these: ATCC 25923, 24 h. (Formazan colour is commonly taken as a measure of viable cells.)
The test system of a further assay is Escherichia coli. As to the kind of experiment: Antibacterial activity against Escherichia coli ATCC 35218 after 24 hrs by MTT colorimetric method. It is filed as functional. The following applies: ATCC 35218, 24 h.
A short description of assay [1]: Inhibition of Staphylococcus aureus TyrRS expressed in Escherichia coli using L-[ring-3,5-3H] tyrosine preincubated for 10 mins by scintillation counting. Put shortly:
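Aminoacylation assay with purified TyrRS (0.2 nM). Enzyme preincubated with a range of inhibitor concentrations for 10 min at room temperature, then prewarmed mix added at 37 °C. Final mix: 100 mM Tris/Cl pH 7.9, 50 mM KCl, 16 mM MgCl2, 5 mM ATP, 3 mM DTT, 4 mg/ml E. coli MRE600 tRNA, 10 uM tritiated L-tyrosine. Stopped at intervals in ice-cold 7% TCA, filtered, scintillation counted. Rate linear, under 50% tRNA acylation. IC50 is the concentration halving activity.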

The next assay has as its system Bacillus subtilis. As to the kind of experiment: Antibacterial activity against Bacillus subtilis ATCC 6633 after 24 hrs by MTT colorimetric method. It is filed as functional. The conditions noted are these: ATCC 6633, 24 h.
For a further assay, the system named is Candida albicans. In words: Antibacterial activity against Candida albicans ATCC 10231 after 48 hrs by MTT colorimetric method. It is filed as functional. The conditions noted are these: ATCC 10231, 48 h.

Each structure is given as a SMILES string. In brackets after ≈: the same amount, converted by molar mass.

The term MIC50 denotes an inhibitory concentration at the 50% level, which refers to growth in some studies and to a panel of isolates in others. The low end stands for greater potency, the high end for weaker potency. A word on the IC50: it is the concentration at which inhibition is half-maximal. Low readings indicate inhibition by little substance, high ones a need for much substance. Regarding `CCCNCCOC1=C(c2ccccc2)C(=O)OC1`, the MIC50 was 34.3 µg/mL (≈ 131 µM) with Staphylococcus aureus, above 50 µg/mL in the assay on Escherichia coli, above 50 µg/mL against Bacillus subtilis and above 50 µg/mL with Candida albicans. Also, in assay [1], the midpoint of inhibition, the IC50, lay at 29.1 µM.

For `CCCCNCCOC1=C(c2ccccc2)C(=O)OC1`, the IC50 in assay [1] was 71.9 µM. This lies in the double-digit micromolar range.

For `O=C1OCC(OCCNC2CCCCC2)=C1c1ccccc1`, the 50% inhibitory concentration (IC50) in assay [1] is 87.4 µM. The IC50 values of the last two molecules are within 1.5-fold of each other.

The molecule `O=C1OCC(OCCN2CCCCC2)=C1c1ccccc1` gave an IC50 in assay [1] of 53.6 µM. This IC50 is about 1.6-fold lower than that of the molecule before.

As to `O=C1OCC(OCCN2CCCC2)=C1c1ccccc1`, the IC50 in assay [1] was 35.5 µM.

As for `O=C1OCC(OCCN2CCOCC2)=C1c1ccccc1`, the MIC50 against Staphylococcus aureus was 10.4 µg/mL (≈ 35.9 µM); in the assay on Escherichia coli, above 50 µg/mL; against Bacillus subtilis, 47.4 µg/mL (≈ 164 µM); in the assay with Candida albicans, 34.2 µg/mL (≈ 118 µM). Half-maximal inhibition in assay [1] (IC50) was put at 6.2 µM.

In the case of `CN1CCN(CCOC2=C(c3ccccc3)C(=O)OC2)CC1`, the MIC50 in the assay on Staphylococcus aureus was 16.5 µg/mL (≈ 54.6 µM); against Escherichia coli, above 50 µg/mL; against Bacillus subtilis, above 50 µg/mL; in the assay on Candida albicans, above 50 µg/mL. The molecule also displayed an IC50 in assay [1] of 8.6 µM.

Molecule `O=C1OCC(OCCNCc2ccccc2)=C1c1ccccc1` registered a 50% inhibitory concentration (IC50) in assay [1] above 100 µM.

In assay [1], `O=C1OCC(OCCNNc2ccc([N+](=O)[O-])cc2)=C1c1ccccc1` showed a concentration for half-maximal inhibition (IC50) above 100 µM.

In assay [1], `COc1ccc(C2=C(OCCNC3CCCCC3)COC2=O)cc1OC` came in with an IC50 above 100 µM.

In assay [1], `COc1ccc(C2=C(OCCN3CCCCC3)COC2=O)cc1OC` yielded a half-inhibitory concentration (IC50) above 100 µM.

In assay [1], `COc1ccc(C2=C(OCCN3CCN(C)CC3)COC2=O)cc1OC` returned an IC50 above 100 µM.

`CN1CCN(CCOC2=C(c3ccc(Cl)c(Cl)c3)C(=O)OC2)CC1` had a 50% inhibitory concentration (IC50) in assay [1] above 100 µM.

For the molecule `O=C1OCC(OCCN2CCCCC2)=C1c1ccc(F)c(F)c1`, the half-inhibitory concentration (IC50) in assay [1] was above 100 µM.

For `O=C1OCC(OCCN2CCOCC2)=C1c1cccc(Cl)c1`, the half-inhibitory concentration (IC50) in assay [1] worked out at 20.5 µM.

Take `O=C1OCC(OCCN2CCOCC2)=C1c1cccc(Br)c1`: the MIC50 against Staphylococcus aureus is 25.5 µg/mL (≈ 69.3 µM); in the assay on Escherichia coli it was above 50 µg/mL; against Bacillus subtilis, above 50 µg/mL; with Candida albicans, above 50 µg/mL. Further, inhibition in assay [1] was half-maximal at 24.3 µM (IC50).

Consider `COc1cccc(C2=C(OCCN3CCOCC3)COC2=O)c1`, for which the MIC50 in the assay with Staphylococcus aureus is 40.8 µg/mL (≈ 128 µM); against Escherichia coli, above 50 µg/mL; in the assay on Bacillus subtilis, above 50 µg/mL; in the assay with Candida albicans, above 50 µg/mL. Also, in assay [1], inhibition was half-maximal at 37.5 µM (IC50).

Turning to `O=C1OCC(OCCN2CCOCC2)=C1c1ccc(Cl)cc1`, the MIC50 in the assay with Staphylococcus aureus is 1.3 µg/mL (≈ 4.02 µM); in the assay on Escherichia coli, above 50 µg/mL; in the assay on Bacillus subtilis it was 8.6 µg/mL (≈ 26.6 µM); in the assay with Candida albicans, 2.9 µg/mL (≈ 8.96 µM). In assay [1], half-maximal inhibition (IC50) was put at 0.62 µM.

`O=C1OCC(OCCN2CCOCC2)=C1c1ccc(Br)cc1`: the MIC50 is 3 µg/mL (≈ 8.15 µM) against Staphylococcus aureus, above 50 µg/mL against Escherichia coli, 15.8 µg/mL (≈ 42.9 µM) in the assay with Bacillus subtilis and 12.7 µg/mL (≈ 34.5 µM) against Candida albicans. In addition, the midpoint of inhibition in assay [1], the IC50, lay at 2.4 µM.

For `COc1ccc(C2=C(OCCN3CCOCC3)COC2=O)cc1`, the IC50 in assay [1] is 32.8 µM. This lies in the double-digit micromolar range.

Turning to `O=C1OCC(OCCN2CCOCC2)=C1c1cccc(O)c1`, the MIC50 is 34.3 µg/mL (≈ 112 µM) against Staphylococcus aureus, above 50 µg/mL against Escherichia coli, 47.4 µg/mL (≈ 155 µM) against Bacillus subtilis and 47.2 µg/mL (≈ 155 µM) in the assay with Candida albicans. This molecule displayed an IC50 in assay [1] of 25.6 µM.

With `O=C1OCC(OCCN2CCOCC2)=C1c1ccc(O)cc1`, the MIC50 against Staphylococcus aureus was 0.23 µg/mL (≈ 0.753 µM); with Escherichia coli, above 50 µg/mL; against Bacillus subtilis, 2.1 µg/mL (≈ 6.88 µM); in the assay on Candida albicans, 1.1 µg/mL (≈ 3.6 µM). Besides, the IC50 in assay [1] was found to be 0.1 µM.

As to `NC[C@H]1O[C@H](O[C@H]2[C@H](O)[C@@H](O[C@H]3O[C@H](CO)[C@@H](O)[C@H](N)[C@H]3O)[C@H](N)C[C@@H]2N)[C@H](O)[C@@H](O)[C@@H]1O` [KANAMYCIN], the MIC50 with Staphylococcus aureus came out at 1.2 µg/mL (≈ 2.48 µM); in the assay on Bacillus subtilis it was 0.48 µg/mL (≈ 0.991 µM).

`CC(=O)N1CCN(c2ccc(OCC3COC(Cn4ccnc4)(c4ccc(Cl)cc4Cl)O3)cc2)CC1` (configuration not stated) [KETOCONAZOLE] showed an MIC50 in the assay with Candida albicans of 3.8 µg/mL (≈ 7.15 µM).

The molecule `CC1(C)S[C@@H]2[C@H](NC(=O)Cc3ccccc3)C(=O)N2[C@H]1C(=O)O` [PENICILLIN G] came in with an MIC50 against Escherichia coli of 2.7 µg/mL (≈ 8.07 µM).

For the origin of these results see ChEMBL document CHEMBL1795219, “4-alkoxy-3-arylfuran-2(5H)-ones as inhibitors of tyrosyl-tRNA synthetase: synthesis, molecular docking and antibacterial evaluation” (Bioorg Med Chem, 2011).
